# Assay: Toxicity liver stage against HepG2, at 10uM
# Type: cell-based
# Design: test concentration 10 uM, cell line HepG2-A16-CD81EGFP
# Conditions: human, HepG2-A16-CD81EGFP cells; read-out: INHIBITION
# Procedure, shortened: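 Uninfected HepG2-A16-CD81EGFP cells, 3 × 10^3 per well, 1536-well, plated on prespotted compound at 10 μM final, parasite-free screening media added to match infected plates; puromycin 10 μM positive, DMSO 0.5% negative; run in parallel with 48 h PbLuc assay at 37 °C, 5% CO2; viability by CellTiter-Glo luminescence, normalized to controls.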
row,Structure (SMILES),cytotoxicity at 10 µM [%]
1,Cc1nn(CC(O)CN2CCc3ccccc3C2)c(=O)c(C#N)c1C (stereo unspecified),8.27
2,O[C@@H]1C[C@@H](c2nc(-c3ccccc3)no2)N(CC2CCCCC2)C1,-2.74
3,CC(C)NC(=O)[C@]12COC[C@H]1CN(Cc1cnn(C)c1)C2,3.63
4,O=c1[nH]c2nc(N3CCSCC3)ncc2c(=O)n1-c1ccc(F)cc1,9.82
5,O=c1cc2c(nn1CN1CCOCC1)CCC2,1.31
6,Cn1cnc2c1C(COCC1CC1)CN(Cc1ccsc1)C2 (stereo unspecified),-5.07
7,Cc1ccc(NC(=O)c2cccc(OCc3nnnn3C)c2)nc1,4.4
8,CC1(C(N)=O)CN(CC2CCC2)CCO1 (stereo unspecified),2.04
9,CNC(=O)c1cc(C)nc(C2(C)CCCN2c2cc(C)ncn2)n1 (stereo unspecified),2.15
10,Cc1nccn1CCNC(=O)C1(C)CC(c2ccccc2)=NO1 (stereo unspecified),8.46
11,CCc1cc2c(N3CCCC(c4ccn[nH]4)C3)ncnc2s1 (stereo unspecified),15.7
12,COc1ccc(C(CN2CCN(C)CC2)Nc2ncccn2)cc1 (stereo unspecified),5.54
13,COCCNc1nc(-c2ccc(S(=O)(=O)N3CCCCC3)cc2)cs1,-42
14,Cn1cc(CCC(=O)NCc2ccccc2OC(C)(C)C)cn1,6.67
15,COCCN1CC(=O)N(C(C)C)C(C)(C)C1,1.31
16,CCCc1c(C(=O)N2CCN(c3cnccn3)CC2)cnn1C,9.77
17,O=C(NCc1cc(F)ccc1F)Nc1ccn(CC(F)F)n1,-3.06
18,CC(C)C(NCc1ccc(Cn2cncn2)cc1)c1ccccc1 (stereo unspecified),4.1
19,Cc1csc(C(C)(C)NCCNS(C)(=O)=O)n1,4.61
20,COCCn1cc(NC(=O)N(CCC(N)=O)Cc2ccccc2)cn1,-4.72
21,CCc1nccn1C1CCCN(C(=O)CCc2nc(C(C)C)no2)C1 (stereo unspecified),5.93

row,Structure (SMILES),cytotoxicity at 10 µM [%]
1,O=C(Nc1nncs1)N1CCC(c2ccc(O)cc2)CC1,-7.55
2,OCCOc1ccc(NCc2cccc3cn[nH]c23)cn1,-4.13
3,Cc1ccc(S(=O)(=O)NCCNC(=O)c2ccoc2)cc1C,-3.26
4,CCC(O)CN1CCN(C(=O)c2cnn(-c3ccccc3F)c2)CC1 (stereo unspecified),-3.69
5,COc1ccc(C(=O)N(CCC#N)Cc2ccccn2)cc1,13.1
6,Cn1cc(Br)c(=O)c(NS(=O)(=O)c2ccccc2F)c1,-2.62
7,CCN(C(=O)COc1nc(C(C)(C)C)no1)C1CC1,3.2
8,O=C(NCCCO)Nc1cccc(C[S+]([O-])Cc2ccccc2)c1 (stereo unspecified),-1.06
9,NC(=O)Cn1ccc(NC(=O)C2(c3cccc(Cl)c3)CC2)n1,0.217
10,CCOc1ccccc1CNC(=O)N(CC)C(C)c1cccnc1 (stereo unspecified),-3.64
11,O=C(Nc1cc(Cl)ccc1Cl)NC1CCN(C2CCOC2)CC1 (stereo unspecified),6.8
12,CSC(C)C(=O)N1CCN(CCO)CC1 (stereo unspecified),-6.69
13,COCCCOC1CN(C(=O)c2[nH]nc3c2CCCC3)C1,8.11
14,CC(=O)c1cc(C(=O)NC2(c3ccc(Br)cc3)CC2)n(C)c1,5.78
15,Cc1cc(C)c(CNc2cnc3ccccc3n2)c(=O)[nH]1,41.8
16,CC(Cn1ccnc1)NS(=O)(=O)Cc1ccc(F)cc1 (stereo unspecified),5.36
17,CN(CCn1cccn1)S(=O)(=O)c1ccc(C#N)cc1,-4.81
18,COc1cccc(OCc2nnc3n2N=C(C(C)(C)C)CS3)c1,4.4
19,CC(Cn1cccn1)NCc1csc(-c2ccc(F)cc2)n1 (stereo unspecified),-67.9
20,COc1ccccc1OCC(=O)Nc1ncccc1Cl,-3.61
21,Cn1nc2c(cc1=O)CN(CCc1nc3ccccc3c(=O)[nH]1)CC2,-10.9

row,Structure (SMILES),cytotoxicity at 10 µM [%]
1,O=C(CCN1CCC(C(=O)c2cc(F)ccc2F)CC1)NC1CC1,-7.74
2,Cc1nnc2n1CCN(C(=O)c1cn(-c3ccccc3Cl)nn1)C2,-4.55
3,Cc1nnc([C@@]23CCO[C@@H]2CCN(S(=O)(=O)c2cccnc2)C3)o1,-103
4,O=C(c1ccncc1)N1CCc2c(COCC3CC3)cncc2C1,-78.7
5,Cn1cc(-c2cnc(N3CCOCC3)nc2)cc1C(=O)NC1CC1,-80.4
6,CCC(CC)NC(=O)c1ccc2nnc(C3CCN(S(C)(=O)=O)C3)n2c1 (stereo unspecified),3.25
7,CCCC1C=CCN1C(=O)c1cc(COc2ccccc2)[nH]n1 (stereo unspecified),9.8
8,CN(C)C(C(=O)NCC(F)(F)F)c1cccc(F)c1 (stereo unspecified),-2.49
9,O=C(CCc1cc2n(n1)CCN(CCCn1cccc1)C2)N1CCCC1,-15.4
10,O=C(COc1cccc(F)c1)N1C[C@@H](CN2CCCC2)C[C@H](CO)C1,3.94
11,COCCC1(CO)CCCN(C(=O)CCC(F)(F)F)C1 (stereo unspecified),-2.86
12,O=C(O)c1ccc(CNC(=O)C2CCN(Cc3ccco3)CC2)s1,-0.861
13,C=C(C)COc1ccc(C(=O)N(C)C(C)c2ccon2)cc1 (stereo unspecified),4.18
14,Cn1cc(CN2CC[C@@H]3[C@@H](CCC(=O)N3CCc3ccccc3)C2)cn1,-1.45
15,Cn1cc(-c2ccnc(NCC3CCN(Cc4ccccc4)C3)n2)cn1 (stereo unspecified),-130
16,COCC(NC1CCN(CC(C)C)CC1)c1ccnn1C (stereo unspecified),4.22
17,Cc1ccc(C(C(=O)O)N2CCCN(Cc3ccccn3)CC2)c(F)c1 (stereo unspecified),-1.62
18,CN1CCCC2(CCN(S(=O)(=O)c3ccc(-c4cnco4)s3)C2)C1=O (stereo unspecified),5.84
19,COc1ccc(F)c(F)c1C(=O)N1C[C@@H](CN(C)CCO)[C@@H](CO)C1,-1.02
20,CN(C)CCC1CCCCN1Cc1cnn(C)c1C1CC1 (stereo unspecified),2.84
21,Cc1ccc(C)c2c(O)cc(CN3CCNC(=O)C3C)nc12 (stereo unspecified),-1.66

row,Structure (SMILES),cytotoxicity at 10 µM [%]
1,COc1ccc(NC(=O)Cn2nc(C)c(C)cc2=O)cc1Cl,-6.47
2,COc1ccc(NC(=O)Cn2nc(C)c(C)cc2=O)cc1,4.2
3,CS(=O)(=O)N1CCC(Oc2ccc(C(=O)NC3CCOC3)cc2Cl)CC1 (stereo unspecified),-4.88
4,Cc1nnc(CNCC2(O)CCCN(Cc3ccc(F)c(F)c3)C2=O)[nH]1 (stereo unspecified),-6.79
5,COc1ccc(CC2(C(=O)O)CCN(c3nc(C)ncc3C)CC2)cc1,-21.8
6,CN1CCN(Cc2nc3ccccc3[nH]2)[C@H]2CS(=O)(=O)C[C@H]21,20.5
7,O=C1OC2(CCN(C3CCCOC3)CC2)CN1CCc1ccccc1 (stereo unspecified),-17.5
8,Cc1ccc(C#N)c(N2CCC(c3nccn3CCN(C)C)CC2)n1,-5.47
9,CCn1ccnc1CN1CCCN(C(=O)c2csc(C)n2)CC1,-2.84
10,CCOCC(O)CN1CCN(C(=O)c2cc(F)ccc2C)CC1 (stereo unspecified),-6.69
11,COc1cccc(CNC(=O)N2CCN(Cc3cc(C)on3)CC2)c1,-1.58
12,CCc1noc(C(C)N2CCC(C(=O)Nc3cnn(CC)c3)CC2)n1 (stereo unspecified),2.21
13,CN1CCc2c(C#N)c(NCC3CCCO3)n3cnnc3c2C1 (stereo unspecified),4.48
14,CNC(=O)C1(N2CCC[C@H]2C(=O)NC2CCCCC2)CCOCC1,-1.25
15,c1ccc(CN2CC[C@@H]3O[C@@H](COCCN4CCCC4)CC[C@@H]32)nc1,-80.6
16,Cc1ccc(CN2C[C@@H]3COC[C@H](NS(C)(=O)=O)[C@@H]3C2)s1,0.354
17,CCCC(=O)N1CC[C@@H]2[C@H](CC1)N(Cc1cccnc1)CCS2(=O)=O,-8.63
18,N#Cc1cccc(CN2CCC3(CC2)CC(c2ccncc2)C(=O)N3)c1 (stereo unspecified),3.44

# From ChEMBL document CHEMBL4513216, “Probing the Open Global Health Chemical Diversity Library for Multistage-Active Starting Points for Next-Generation Antimalarials” (ACS Infect Dis, 2020)
